According to ChEMBL document CHEMBL1121771, “Chemistry and hypoglycemic activity of benzimidoylpyrazoles” (J Med Chem, 1981):

What was measured:
Rattus norvegicus [1] = organism: Rattus norvegicus; test: Percent change in blood glucose concentration in glucose-primed rat to that of control rats.; assay type: functional
Outline: (§1)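 Male Sprague-Dawley rats (140-150 g), groups of six, fasted 16 h, then given 100 mg glucose sc in 0.5 mL isotonic NaCl. Test compound given orally right after as an aqueous carboxymethylcellulose suspension (0.5 mL); controls received vehicle. Blood was taken by cardiac puncture under light ether anesthesia 2 h later. Glucose measured by Autoanalyzer modification of Hoffman method; mean percent change versus control group.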

Rattus norvegicus [2] = test: Blood glucose concentration at 2 hours after the administration in glucose-primed rat; assay type: functional; outline: as §1
Rattus norvegicus [3] = test: Blood glucose concentration 2 hours after the administration in glucose-primed rat at 100 mg/kg.; assay type: functional; outline: as §1
Rattus norvegicus [4] = test: Percent reduction in blood glucose after perorally administration of compound at 100 mg/kg in non-glucose-primed rat; conditions: route oral
[5] = Lethal dose after peroral administration in mouse; conditions: in vivo, po
[6] = Lethal dose after intraperitoneal administration in mouse; conditions: in vivo, ip
Rattus norvegicus [7] = test: Percent reduction in blood glucose after perorally administration of compound at 29.2 mg/kg in alloxanized rat; assay type: functional; conditions: route oral
Outline: (§2)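 Male Sprague-Dawley rats (180-220 g) made diabetic with 225 mg/kg alloxan monohydrate intraabdominally; glucosuria checked by reagent strip after 3 days, positives grouped in sixes. Control tail-vein blood taken, oral compound given, blood resampled at 5 h. Reported as percent change in blood glucose versus pretreatment.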

Cavia porcellus [8] = test: Percent reduction in blood glucose after perorally administration of compound at 30 mg/kg in normal fasted guinea pig; assay type: functional; conditions: route oral
Outline: (§3)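 Hartley guinea pigs (450-500 g), male and female, grouped by sex in fours, food withheld 18 h, water allowed. Zero-time blood taken by cardiac puncture, then oral dosing, with a second cardiac sample 5 h later. Reported as percent change in blood glucose relative to the pretreatment value.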

Rattus norvegicus [9] = test: Percent reduction in blood glucose after perorally administration of compound at 25 mg/kg in adrenalectomized rat; conditions: route oral
Rattus norvegicus [10] = test: Percent reduction in blood glucose after perorally administration of compound at 25 mg/kg in glucose-primed rat; assay type: functional; conditions: route oral; outline: as §1
Rattus norvegicus [11] = test: Percent reduction in blood glucose after perorally administration of compound at 100 mg/kg in alloxanized rat; assay type: functional; conditions: route oral; outline: as §2
Rattus norvegicus [12] = test: Percent reduction in blood glucose after perorally administration of compound at 500 mg/kg in glucose-primed rat; assay type: functional; conditions: route oral; outline: as §1
Cavia porcellus [13] = test: Percent reduction in blood glucose after perorally administration of compound at 160 mg/kg in normal fasted guinea pig; assay type: functional; conditions: route oral; outline: as §3
Rattus norvegicus [14] = test: Percent reduction in blood glucose after perorally administration of compound at 250 mg/kg in glucose-primed rat; assay type: functional; conditions: route oral; outline: as §1
Rattus norvegicus [15] = test: Percent reduction in blood glucose after perorally administration of compound at 25 mg/kg in non-glucose-primed rat; assay type: functional; conditions: route oral
Rattus norvegicus [16] = test: Percent reduction in blood glucose after perorally administration of compound at 10 mg/kg in adrenalectomized rat(p= 0.05); assay type: functional; conditions: route oral
Rattus norvegicus [17] = test: Percent reduction in blood glucose after perorally administration of compound at 10 mg/kg in glucose-primed rat; assay type: functional; conditions: route oral; outline: as §1
Cavia porcellus [18] = test: Percent reduction in blood glucose after perorally administration of compound at 150 mg/kg in normal fasted guinea pig; assay type: functional; conditions: route oral; outline: as §3
Rattus norvegicus [19] = test: Percent reduction in blood glucose after perorally administration of compound at 20 mg/kg in adrenalectomized rat; assay type: functional; conditions: route oral
Cavia porcellus [20] = test: Percent reduction in blood glucose after perorally administration of compound at 125 mg/kg in normal fasted guinea pig; assay type: functional; conditions: route oral; outline: as §3
Cavia porcellus [21] = test: Percent reduction in blood glucose after perorally administration of compound at 100 mg/kg in normal fasted guinea pig; assay type: functional; conditions: route oral; outline: as §3
Rattus norvegicus [22] = test: Percent reduction in blood glucose after perorally administration of compound at 100 mg/kg in glucose-primed rat; assay type: functional; conditions: route oral; outline: as §1
Rattus norvegicus [23] = test: Percent reduction in blood glucose after perorally administration of compound at 25 mg/kg in adrenalectomized rat; assay type: functional; conditions: route oral
Rattus norvegicus [24] = test: Percent reduction in blood glucose after perorally administration of compound at 50 mg/kg in glucose-primed rat; assay type: functional; conditions: route oral; outline: as §1
Rattus norvegicus [25] = test: Percent reduction in blood glucose after perorally administration of compound at 300 mg/kg in alloxanized rat; assay type: functional; conditions: route oral; outline: as §2
Rattus norvegicus [26] = test: Percent reduction in blood glucose after perorally administration of compound at 100 mg/kg in non-glucose-primed rat; assay type: functional; conditions: route oral
Rattus norvegicus [27] = test: Percent reduction in blood glucose after perorally administration of compound at 300 mg/kg in non-glucose-primed rat; conditions: route oral
Rattus norvegicus [28] = test: Percent reduction in blood glucose after perorally administration of compound at 80 mg/kg in non-glucose-primed rat; assay type: functional; conditions: route oral
Rattus norvegicus [29] = test: Percent reduction in blood glucose after perorally administration of compound at 120 mg/kg in non-glucose-primed rat; assay type: functional; conditions: route oral
Cavia porcellus [30] = test: Percent reduction in blood glucose after perorally administration of compound at 25 mg/kg in normal fasted guinea pig; assay type: functional; conditions: route oral; outline: as §3

| SMILES | Change (Rattus norvegicus [1]) [%] | Blood glucose (Rattus norvegicus [2]) [%] | Blood glucose (Rattus norvegicus [3]) [%] | other results |
| --- | --- | --- | --- | --- |
| COC(=O)c1cc(C)n(/C(=N\c2ccccc2)c2ccccc2C)n1 | 21.4 | 57.7 | – | – |
| COC(=O)c1cc(C)n(/C(=N\CC(C)C)c2cccc(C(F)(F)F)c2)n1 | 25.2 | – | 62.2 | – |
| COC(=O)c1cc(C)n(/C(=N\c2ccc(C)cc2)c2ccc(C)cc2)n1 | 25.4 | 60.4 | – | – |
| COc1ccc(/N=C(/c2ccccc2)n2nc(C)cc2C)cc1 | 27.2 | 60.6 | – | – |
| COC(=O)c1cc(-c2ccc(Cl)cc2)n(/C(=N\c2ccc(C)cc2)c2ccc(C)cc2)n1 | 9 | – | 69.8 | – |
| COC(=O)c1cc(-c2ccc(Cl)cc2)n(/C(=N\C2CCCCC2)c2ccccc2)n1 | 4.4 | – | 84.9 | – |
| COC(=O)c1cc(C)n(/C(=N\C2CCCCC2)c2ccccc2)n1 | 34.5 | 52.1 | – | Reduction (Rattus norvegicus [4]): 7.6%; Reduction (Rattus norvegicus [2]): 27%; LD50 [5]: 1000 mg/kg; LD50 [6]: 1000 mg/kg; Reduction (Rattus norvegicus [7]): 29.5%; Reduction (Cavia porcellus [8]): 0%; Reduction (Rattus norvegicus [9]): 32% |
| COC(=O)c1cc(-c2ccc(Cl)cc2)n(/C(=N\c2ccccc2)c2ccccc2)n1 | 5.6 | – | 81.1 | – |
| Cc1ccc(S(=O)(=O)NC(=O)NN2CCCCCC2)cc1 [TOLAZAMIDE] | – | – | – | Reduction (Rattus norvegicus [10]): 50%; Reduction (Rattus norvegicus [11]): 0%; LD50 [5]: 1000 mg/kg; Reduction (Rattus norvegicus [12]): 51.1%; Reduction (Cavia porcellus [13]): 25%; Reduction (Rattus norvegicus [14]): 42.9%; LD50 [6]: 1000 mg/kg; Reduction (Rattus norvegicus [15]): 29.4%; Reduction (Rattus norvegicus [16]): 75.8%; Reduction (Rattus norvegicus [17]): 28.1%; Reduction (Cavia porcellus [18]): 30.4%; Reduction (Rattus norvegicus [19]): 85.6%; Reduction (Cavia porcellus [20]): 26.7%; Reduction (Cavia porcellus [21]): 33.5% |
| COC(=O)c1cc(C)n(/C(=N\c2cccc(C(F)(F)F)c2)c2ccccc2)n1 | 33.5 | 57.9 | – | – |
| CC/N=C(/c1ccccc1)n1nc(C(=O)OC)cc1C | 34 | – | 54.9 | – |
| COC(=O)c1cc(C)n(/C(=N\c2cccc(C)c2C)c2ccccc2)n1 | 8.3 | – | 75.6 | – |
| Cc1cc(C)n(/C(=N\c2ccccc2)c2ccccc2)n1 | 18.3 | 72.1 | – | – |
| COC(=O)c1cc(C)n(/C(=N\C2CCCCC2)c2ccccc2OC)n1 | 20.5 | 68.4 | – | – |
| COC(=O)c1cc(C)n(/C(=N\c2ccccc2OC)c2ccccc2)n1 | 35.1 | 96 | – | – |
| COC(=O)c1cc(C)n(/C(=N\c2ccc(Cl)cc2)c2ccccc2)n1 | 5.5 | – | 78.7 | – |
| COC(=O)c1cc(-c2ccc(Cl)cc2)n(/C(=N\c2ccccc2)c2ccccc2C)n1 | 6.3 | – | 71.1 | – |
| COC(=O)c1cc(C)n(/C(=N\c2ccc(OC)cc2)c2ccccc2)n1 | 40 | 62.2 | – | Reduction (Rattus norvegicus [10]): 35.2%; Reduction (Rattus norvegicus [22]): 51.3%; Reduction (Rattus norvegicus [23]): 44.3%; Reduction (Rattus norvegicus [24]): 33.8%; LD50 [5]: 1000 mg/kg; LD50 [6]: 1000 mg/kg; Reduction (Rattus norvegicus [25]): 49%; Reduction (Rattus norvegicus [26]): 31.5%; Reduction (Cavia porcellus [21]): 21% |
| COC(=O)c1cc(C)n(/C(=N\CCC(C)C)c2ccccc2)n1 | 1.3 | – | 91.3 | – |
| COC(=O)c1cc(C)n(/C(=N\c2ccccc2)c2ccccc2OC)n1 | 25.7 | 58.3 | – | – |

| SMILES | Change (Rattus norvegicus [1]) [%] | Blood glucose (Rattus norvegicus [2]) [%] | Blood glucose (Rattus norvegicus [3]) [%] | other results |
| --- | --- | --- | --- | --- |
| COC(=O)c1cc(C)n(/C(=N\c2ccc(OC)c(OC)c2)c2ccccc2)n1 | 34.1 | 58 | – | – |
| CCCCNC(=N)NC(=N)N [BUFORMIN] | – | – | – | Reduction (Rattus norvegicus [22]): 0%; LD50 [5]: 300 mg/kg; LD50 [6]: 140 mg/kg; Reduction (Rattus norvegicus [7]): 21.9%; Reduction (Cavia porcellus [8]): 50%; Reduction (Rattus norvegicus [27]): 25.9% |
| COC(=O)c1cc(C)n(/C(=N\c2ccccc2)c2ccccc2Cl)n1 | 8.9 | – | 70 | – |
| COC(=O)c1cc(C)n(/C(=N\c2ccc(C)cc2)c2ccccc2)n1 | 18.9 | 71.9 | – | – |
| COC(=O)c1cc(C)n(/C(=N\CC(C)C)c2ccccc2)n1 | 25.5 | – | 59.7 | – |
| COC(=O)c1cc(-c2ccc(Cl)cc2)n(/C(=N\C2CCCCC2)c2ccccc2OC)n1 | 12.9 | – | 69.2 | – |
| N=C(N)NC(=N)NCCc1ccccc1 [PHENFORMIN] | – | – | – | Reduction (Rattus norvegicus [22]): 0%; Reduction (Rattus norvegicus [11]): 62%; Reduction (Rattus norvegicus [28]): 25.3%; Reduction (Rattus norvegicus [29]): 52.9%; Reduction (Cavia porcellus [30]): 46% |
| CCCC/N=C(/c1ccccc1)n1nc(C(=O)OC)cc1C | 21.2 | – | 66.1 | – |
| COC(=O)c1cc(-c2ccc(Cl)cc2)n(/C(=N\c2ccc(OC)cc2)c2ccccc2)n1 | 3.9 | – | 78.4 | – |
| COC(=O)c1cc(C)n(/C(=N\c2cccc(OC)c2)c2ccccc2)n1 | 22 | 63 | – | – |
| Cc1cc(C)n(/C(=N\C2CCCCC2)c2ccccc2)n1 | 13.6 | – | 69.8 | – |
| C=CC/N=C(/c1ccccc1)n1nc(C(=O)OC)cc1C | 7 | – | 69.6 | – |
| COC(=O)c1cc(C)n(/C(=N\c2ccccc2)c2ccccc2)n1 | 34.3 | 58 | – | – |
| COC(=O)c1cc(C)n(/C(=N\CC(C)C)c2ccc(C)cc2)n1 | 19 | – | 65.2 | – |
| Cc1cc(C)n(/C(=N\CC(C)C)c2ccccc2)n1 | 10.6 | – | 62.8 | – |
| COC(=O)c1cc(C)n(/C(=N\c2ccccc2)c2ccc(Cl)c(Cl)c2)n1 | 24.3 | 101.5 | – | – |
| COC(=O)c1cc(C)n(/C(=N\CC(C)C)c2ccc(F)cc2)n1 | 1.3 | – | 68.9 | – |
| COC(=O)c1cc(-c2ccc(Cl)cc2)n(/C(=N\c2ccc(Cl)cc2)c2ccccc2)n1 | 1.2 | – | 77.7 | – |
| CCC/N=C(/c1ccccc1)n1nc(C(=O)OC)cc1C | 6.2 | – | 80.5 | – |
| CC/N=C(/c1ccccc1)n1nc(C)cc1C | 24.7 | – | 58.6 | – |
